MrgX1 agonist – agonists of human MrgX1 receptor, primary screen, HEK293 cells, Fluo-4 calcium flux; Fluo-4 calcium fluorescence, agonist mode; stronger effect = higher value; 310,000 compounds, 0.44% hits; B-score at 10 µM; Mas-related G-protein coupled receptor member X1 (Homo sapiens), Q96LB2;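 active means calcium response B-score plate-corrected fluorescence ratio at least 3 library SD, with starting fluorescence B-score inside 5 SD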
Target sequence (Q96LB2 whole entry, looked up): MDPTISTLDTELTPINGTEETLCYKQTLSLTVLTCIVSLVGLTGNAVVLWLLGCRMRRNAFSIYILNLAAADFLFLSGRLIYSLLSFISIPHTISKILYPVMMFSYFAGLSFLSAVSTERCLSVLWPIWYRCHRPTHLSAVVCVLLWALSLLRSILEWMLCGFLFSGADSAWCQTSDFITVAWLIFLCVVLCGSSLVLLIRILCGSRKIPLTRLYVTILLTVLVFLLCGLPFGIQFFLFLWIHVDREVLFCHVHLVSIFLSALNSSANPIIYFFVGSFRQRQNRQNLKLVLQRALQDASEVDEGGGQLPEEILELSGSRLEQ
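Test system: Stable human MrgX1 HEK293 cell line | Schedule: Overnight plating before 1 h dye loading | Read-out basis: Baseline-normalised fluorescence change ratio, B-scored | Detection: Kinetic calcium dye fluorescence, Fluo-4 NW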
MrgX1 antagonist – antagonists of human MrgX1 receptor, primary screen, HEK293 cells, Fluo-4 calcium flux. Mas-related G-protein coupled receptor member X1 (Homo sapiens), Q96LB2. BAM8-22 antagonism; stronger effect = lower value. B-score at 10 µM. 310,000 compounds, 1.3% hits;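 active means calcium-response B-score plate-corrected more than 3 library SD below zero, starting fluorescence within 5 deviations, no agonist response on first addition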;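 further: peak minus trough fluorescence over baseline after final BAM8-22 challenge near maximal dose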
RGS4 inh – RGS4 inhibitors, primary screen, cell-based, HEK293 M3R inducible RGS4, calcium flux; 310,000 compounds, 0.45% hits; B-score at 10 µM; Regulator of G-protein signaling 4 (Homo sapiens), P49798; Fluo-4 calcium flux; stronger effect = higher value; triggered by carbachol at its EC20;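 active means B-score, a plate-corrected calcium signal, over three deviations above library mean, with baseline fluorescence within five deviations of library mean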;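 further: RGS4 expression induced by doxycycline in cells with stable M3 receptor; B-score is computed from the integrated fluorescence ratio over baseline after carbachol; higher B-score means a larger calcium signal and so more RGS4 inhibition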
Target sequence (P49798 whole entry, looked up): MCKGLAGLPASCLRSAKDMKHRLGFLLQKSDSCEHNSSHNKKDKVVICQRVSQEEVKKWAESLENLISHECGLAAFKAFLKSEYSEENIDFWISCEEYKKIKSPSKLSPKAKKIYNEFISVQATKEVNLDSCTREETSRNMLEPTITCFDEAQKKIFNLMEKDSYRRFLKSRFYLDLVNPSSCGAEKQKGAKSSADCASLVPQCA
MrgX1 PAM – positive allosteric modulators of MrgX1, primary screen, HEK293 cells, Fluo-4 calcium flux; B-score at 10 µM; FDSS; stronger effect = higher value; 310,000 compounds, 0.63% hits;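 active means plate-corrected calcium response at least 3 library SD above typical, normal starting fluorescence, not activating the receptor alone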;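 further: compound read alongside a low EC10 to EC30 dose of BAM8-22 agonist; peak minus trough fluorescence over baseline measured at the second addition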
RGS4 pot – RGS4 potentiators or activators, primary screen, cell-based, HEK293 M3R inducible RGS4, calcium flux. carbachol calcium flux Fluo4; stronger effect = lower value. B-score at 10 µM. 310,000 compounds, 0.92% hits. AID 463111, 2010;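 active means B-score of the integrated calcium signal more than 4 SD below the library mean, with starting fluorescence not abnormally high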;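 further: negative B-score means reduced calcium response which marks RGS4 activation or potentiation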
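Reagent: ECmax carbachol challenge; Test system: M3R-expressing HEK293 line, RGS4 induced by doxycycline; Schedule: overnight RGS4 induction, 30 min dye load 37 °C, 20 min compound RT; Detection: calcium dye Fluo4 fluorescence; Read-out: Agonist-evoked peak-minus-minimum fluorescence over baseline, integrated ratio, B score.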
A number is an active result; 0 = inactive; - = no result given; ! = not active in a repeat. Rows were chosen to be rich in hits. Some 3.5% of all compounds tested hit in one or more screens of this group.

SMILES | MrgX1 agonist | MrgX1 antagonist | RGS4 inh | MrgX1 PAM | RGS4 pot
C#CCOCCOCCOCCNc1nc(N2CCN(C(=O)CCCCCCCCCCNC(=O)[C@@H](CCC(=O)O)n3cc(CCCCCN)nn3)CC2)nc(N2CCN(C(=O)CCCCCCCCCCNC(=O)[C@H](CCCCN)n3cc(C[C@@H](C)CC)nn3)CC2)n1 | 69.5 | 0 | - | 0 | -
COc1ccc(-c2nnc3n2N=C(C)CS3)cc1OC | 0 | 0 | 0 | 0 | 0
CSc1ccc(CCNC(=O)c2ccc(CS(=O)Cc3ccccc3Cl)o2)cc1 (centres undefined) | 0 | -6 | 0 | 0 | 0
O=C(COc1ccc(/C=C\[N+](=O)[O-])cc1)N1CCOCC1 | 35 | 0 | 0 | 0 | 0
Clc1ccc2c(c1)C(N1CCNCC1)Cc1ccccc1S2 (centres undefined) | 0 | 0 | 0 | 0 | -7.81
CCn1nc(C)c(/C=N/NC(=O)c2ccc3c(c2)c(C)c(C)n3Cc2ccccc2)c1C | 0 | 0 | 0 | 0 | -8.32
CC(C)CCOc1ccc(C(=O)NCC(c2ccco2)N(C)C)cc1 (centres undefined) | 0 | 0 | 0 | 0 | -7.5
O=c1c(-c2nc3ccccc3o2)c2oc3ccccc3n2c2ccccc12 | - | - | 0 | - | -9.6
O=C(Nc1ccc(Cl)cc1)c1ccc2ncsc2c1 | 0 | 0 | 0 | 0 | 0
Cc1ccc(CNC(=O)CSc2nnc3c(n2)[nH]c2ccccc23)cc1 | 0 | 0 | 0 | 0 | 0
CCOc1ccc(OCCCC(=O)N(C)CC(=O)Nc2ccc(N3CCOCC3)cc2)cc1 | 0 | 0 | 0 | 0 | 0
CCCCCCCCCCCCCCCCn1cc[n+](C)c1 | 0 | -7.3! | 0 | 0 | -9.5!
N#C/C(=C\c1ccc2c(c1)OCO2)C(N)=S | 0 | 0 | 0 | 7.48 | 0
COc1ccc(/C=C2\Oc3cc(OCC(N)=O)ccc3C2=O)cc1OC | 0 | -5.37 | 0 | 0 | -8.15
Cc1cc(C)c(C(=O)COC(=O)c2ccc([N+](=O)[O-])o2)cc1C | 0 | 0 | 0 | 0 | -7.5
CCCCC(=O)Nc1cccc(-c2nnc(-c3ccccc3)o2)c1 | 0 | 0 | 0 | 0 | 0
O=C(COc1ccc(Cl)cc1)Nc1ccc2[nH]ncc2c1 | 0 | 0 | 0 | 0 | 0
Cc1ccc(/C=C/C(=O)c2ccc([N+](=O)[O-])o2)cc1 | 0 | 0 | 9.84 | 0 | 0
Cc1cc(NC(=O)c2cccc(C(=O)Nc3cc(C)on3)n2)no1 | 0 | 0 | 0 | 0 | 0
O=C(Cc1ncc(C(F)(F)F)cc1Cl)Nc1ccc(F)cc1 | 0 | 0 | 0 | 0 | 0
CC(C)c1ccc(N2C(=O)/C(=C/N(C)C)SC2=S)cc1 | 0 | 0 | 0 | 0 | 0
Cn1c(=O)[nH]c(=O)c2c1nc(SCc1ccccc1Cl)n2CC(N)=O | 0 | 0 | 0 | 0 | 0
O=C(O)c1ccccc1-c1ccccc1C(=O)Nc1ccc(-c2nc3cc(Cl)ccc3o2)cc1 | 0 | -5.6 | 0 | 0 | 0
NC(=O)C1CCN(C2=C(NS(=O)(=O)c3ccc(Cl)cc3)C(=O)c3ccccc3C2=O)CC1 | 0 | 0 | 0 | 9.92 | 0
CCOc1ccc(NC(=O)CN(C)C(=O)c2cc(-c3ccc(OC)cc3)nc3ccccc23)cc1OCC | 0 | 0 | 0 | 0 | -8
SMILES | MrgX1 agonist | MrgX1 antagonist | RGS4 inh | MrgX1 PAM | RGS4 pot
CCc1cccc2c(C(=O)COC(=O)c3cccc(S(=O)(=O)N(C)C4CCCCC4)c3)c[nH]c12 | 0 | 0 | 0 | 0 | 0
Cc1cccc(C)c1C(OCCN(C)C)C1CCCCC1 (centres undefined) | 0 | 0 | 0 | 0 | -7.41
CCCCN=c1scc(-c2ccc3c(c2)NC(=O)CO3)n1N=C1CCCC1 | 32 | 0 | 0 | 0 | 0
O=C(NCc1ccccn1)C(=O)NCC(c1ccco1)N1CCOCC1 (centres undefined) | 0 | 0 | 0 | 0 | 0
N#Cc1cc2c(nc1SCc1ccc(Cl)cc1)CCCC2 | 0 | 0 | 0 | 0 | -6.99
CCCNC(=O)N(C)c1nncnc1C(=O)NC | 0 | 0 | 0 | 0 | 0
CCOc1ccc(NC(=O)CN(C)C(=O)c2ccc3nc(CC)c(CC)nc3c2)cc1OCC | 0 | 0 | 0 | 7.45 | 0
Cc1cc(C)cc(N(CCC#N)C(=O)COC(=O)CNC(=O)c2sc3ccccc3c2Cl)c1 | 0 | 0 | 0 | 0 | 0
COc1cccc(/C=N/NC(=O)c2ccc(OCc3cccc(Br)c3)cc2)c1 | 0 | 0 | 0 | 0 | 0
O=C1CC(c2ccco2)CC(O)=C1C=NCC1CCNCC1 (centres undefined) | 0 | 0 | 0 | 0 | -7.8
CC12COC3(C(N)=O)CC1CCC32C (centres undefined) | 0 | 0 | 0 | 0 | 0
CCCc1cc(-c2n[nH]c(=S)n2CC)cs1 | 0 | 0 | 0 | 0 | 0
C/C(=N\NC(=O)c1cccnc1)c1cc2ccccc2o1 | 0 | -7.57 | 0 | 0 | 0
Cn1c(-c2c(N)n(C3CCCC3)c3nc4ccccc4nc23)nc2ccccc21 | 0 | -7.44 | 0 | 0 | -8.96
O=C(Nc1nc(-c2ccccc2)cs1)c1ccc(N2CCOCC2)c([N+](=O)[O-])c1 | 0 | -7.4 | 0 | 0 | 0
Cc1ccc(C2(c3ccc(C)cc3)CC2C(=O)Nc2ccc([N+](=O)[O-])cc2O)cc1 (centres undefined) | 0 | -4.5 | 0 | 0 | 0
Clc1ccc(CNc2cnccn2)cc1Cl | 0 | 0 | 0 | 0 | 0
Cc1cccc(-n2c(N)c(-c3nc4ccccc4n3C)c3nc4ccccc4nc32)c1 | 0 | 0 | 0 | 0 | -7.5
C/C(=N\Nc1cc(C(F)(F)F)ccc1Cl)c1ccncc1 | 0 | 0 | 0 | 0 | -7.6
CCCS(=O)(=O)c1c(S(=O)(=O)CCC)c2cnccn2c1C(=O)c1ccc(CC)cc1 | 0 | 0 | 0 | 0 | 0
CC(C)c1ccc(/C=C(\c2nc3ccccc3[nH]2)S(=O)(=O)c2ccccc2)cc1 | 0 | 0 | 0 | 0 | 0
O=C1CCCc2oc3c(cc(NS(=O)(=O)c4ccc5c6c(cccc46)C(=O)N5)c4ccccc43)c21 | 0 | 0 | 0 | 7 | 0
COc1ccc(/C=N/NC(=O)C(=O)N2CCCC2)cc1OC | 0 | 0 | 0 | 0 | 0
Cc1ccc(CNC(=O)C2CCC(CNc3c(N4CCC(C)CC4)c(=O)c3=O)CC2)cc1 (centres undefined) | 0 | 0 | 0 | 0 | 0
N/C(=N\OC(=O)Nc1ccc(Cl)cc1)c1ncc(C(F)(F)F)cc1Cl | 0 | 0 | 0 | 0 | 0
SMILES | MrgX1 agonist | MrgX1 antagonist | RGS4 inh | MrgX1 PAM | RGS4 pot
NC(=O)CN1C(=O)C(O)(CC(=O)/C=C\c2ccc3c(c2)OCO3)c2ccccc21 (centres undefined) | 0 | 0 | 0 | 0 | 0
CC(C)(C)C(=O)NC1CCN(S(=O)(=O)c2ccc(C(F)(F)F)cc2)CC1 | 0 | 0 | 0 | 0 | 0
Cc1cc(C)cc(CC2CC(=O)N(c3cc(C)on3)C2=O)c1 (centres undefined) | 0 | 0 | 0 | 0 | 0
COc1ccc2c(=O)c(-c3ccccc3C)c(C)oc2c1 | 0 | 0 | 0 | 9.3 | 0
O=C(O)CCN1c2ccccc2Sc2ccccc21 | 0 | 0 | 0 | 0 | 0
O=C(N/N=C/c1ccc2c(c1)OCO2)C1CC1 | 0 | -5.4 | 0 | 0 | 0

Assay outcomes from PubChem.
